This note sets out measurements from ChEMBL document CHEMBL4680075, “Small-Molecule CD4-Mimics: Structure-Based Optimization of HIV-1 Entry Inhibition” (ACS Med Chem Lett, 2016).

Each structure is given as a SMILES string. Where only a bound is given, the exact number is not on record here.

For test [1], the system named is Human immunodeficiency virus 1. Description: Binding affinity to HIV1 YU-2 gp120 assessed as change in gibbs free energy by isothermal titration calorimetric analysis. In general terms: Isothermal titration calorimetry measures the heat released or taken up as one component is titrated into another.
The subject of test [2] is Human immunodeficiency virus 1. Description: Binding affinity to HIV1 YU-2 gp120 assessed as change in enthalpy by isothermal titration calorimetric analysis.
Test [3] has as its system Human immunodeficiency virus 1. Nature of the test: Antiviral activity against HIV1 JRFL infected in dog Cf2Th/CD4-CCR5 cells assessed as inhibition of viral entry incubated for 30 mins prior to infection and measured after 48 hrs post infection by luciferase reporter gene assay. Type of test: functional, organism-based. To be noted: Human immunodeficiency virus 1, JRFL. The gist of the method: (§1)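 Cf2Th-CD4/CCR5 target cells infected with recombinant luciferase-expressing HIV-1 pseudoviruses bearing the indicated strain's envelope glycoproteins, with compound at increasing concentrations; infection read as target-cell luciferase activity, expressed as percent of infection without compound; IC50 derived from this.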
(In general: Reporter assays use an easily measured gene product as a stand-in for the process of interest.)

Test [4] can be described thus: Binding affinity to HIV1 YU-2 gp120 by isothermal titration calorimetric analysis. Also on record: species or system Human immunodeficiency virus 1.
Test [5] relates to Human immunodeficiency virus 1. Description: Antiviral activity against HIV1 AD8 infected in dog Cf2Th/CD4-CCR5 cells assessed as inhibition of viral entry incubated for 30 mins prior to infection and measured after 48 hrs post infection by luciferase reporter gene assay. Type of test: functional, organism-based. To be noted: Human immunodeficiency virus 1, AD8, Cf2Th-CCR5. The gist of the method: as §1

Test [6] concerns Human immunodeficiency virus 1. Description: Binding affinity to HIV1 YU-2 gp120 assessed as change in entropy by isothermal titration calorimetric analysis.
In test [7] the test system is Human immunodeficiency virus 1. Description: Antiviral activity against HIV1 YU-2 infected in dog Cf2Th/CD4-CCR5 cells assessed as inhibition of viral entry incubated for 30 mins prior to infection and measured after 48 hrs post infection by luciferase reporter gene assay. To be noted: Human immunodeficiency virus 1, YU-2, Cf2Th-CCR5. Type of test: functional, organism-based. The gist of the method: as §1

Test [8] relates to Human immunodeficiency virus 1. Description: Antiviral activity against HIV1 pseudotyped with A-MLV envelop glycoprotein infected in dog Cf2Th/CD4-CCR5 cells assessed as inhibition of viral entry incubated for 30 mins prior to infection and measured after 48 hrs post infection by luciferase reporter gene assay. Type of test: functional, organism-based. Particulars: Human immunodeficiency virus 1, Cf2Th-CCR5. The gist of the method:
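Control counterscreen: Cf2Th-CD4/CCR5 cells infected with luciferase-expressing HIV-1 pseudotyped with amphotropic murine leukemia virus envelope glycoproteins, compound at increasing concentrations; luciferase activity in target cells as percent of no-compound infection; IC50 from this.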

Test [9] relates to Human immunodeficiency virus 1. Nature of the test: Antiviral activity against HIV1 Clade B infected in human TZM-bl cells assessed as inhibition of viral entry incubated for 30 mins prior to infection and measured after 48 hrs post infection by luciferase reporter gene assay. The class given is functional, organism-based. Particulars: Human immunodeficiency virus 1, Clade B.

Test [10] has as its system Human immunodeficiency virus 1. Description: Antiviral activity against HIV1 Clade C infected in human TZM-bl cells assessed as inhibition of viral entry incubated for 30 mins prior to infection and measured after 48 hrs post infection by luciferase reporter gene assay. Particulars: Human immunodeficiency virus 1, Clade C. The class given is functional, organism-based.

For orientation: IC50 means the concentration needed to halve the response being measured. As a reminder, the Kd is the equilibrium constant for the complex coming apart. Higher therefore signals a looser complex. Turning to `CN(Cc1ccc2c(c1)C[C@H](CNC(=N)N)[C@H]2NC(=O)C(=O)Nc1ccc(Cl)c(F)c1)C(=N)N`, in test [1], the deltaG was -9.6 kcal/mol. The deltaH in test [2] is -15.4 kcal/mol. In addition, the IC50 in [3] is 6.1 µM; in test [5], 1.6 µM; in test [7] it was 0.8 µM; in test [8], more than 100 µM. In test [4], this compound gave a Kd of 0.095 µM. Also, the -TdeltaS in test [6] worked out at 5.8 kcal/mol.

Turning to `CNCc1ccc2c(c1)C[C@@H](CNC(=N)N)[C@@H]2NC(=O)C(=O)Nc1ccc(Cl)c(F)c1`, in test [1], the deltaG is -8.1 kcal/mol. Besides, in test [2], the deltaH was -13.2 kcal/mol. Further, the IC50 was more than 100 µM in test [3], 21 µM in test [7] and more than 100 µM in test [8]. Besides, in test [4], binding was put at a Kd of 1.2 µM. The -TdeltaS in [6] came out at 5.1 kcal/mol.

Take `CNCc1ccc2c(c1)[C@@H](NC(=O)C(=O)Nc1ccc(Cl)c(F)c1)[C@H](CNC(=N)N)C2`: the deltaG in test [1] is -7.5 kcal/mol. The deltaH in test [2] is -11.3 kcal/mol. Besides, the IC50 in test [3] is more than 100 µM; in test [5], more than 100 µM; in [7], 87.8 µM; in [8], more than 100 µM. The same compound registered a Kd in test [4] of 3.4 µM. Further, the -TdeltaS in test [6] amounted to 3.8 kcal/mol.

For the compound `N=C(N)NC[C@H]1Cc2ccccc2[C@@H]1NC(=O)C(=O)Nc1ccc(Cl)c(F)c1`, in [1], the deltaG was -9.5 kcal/mol. For the same compound, in [2], the deltaH was -17.9 kcal/mol. The IC50 is 66.8 µM in test [3], 8.5 µM in test [5], 3.8 µM in [7] and 94.3 µM in test [8]. Also, in [4], the affinity, expressed as Kd, was 0.11 µM. The -TdeltaS in test [6] was found to be 8.4 kcal/mol.

For `CNCc1ccc2c(c1)[C@H](NC(=O)C(=O)Nc1ccc(Cl)c(F)c1)[C@@H](CNC(=N)N)C2`, in test [1], the deltaG is -10.4 kcal/mol. Further, the deltaH in test [2] was -28.2 kcal/mol. Moreover, the IC50 in [3] is 37.3 µM; in [5] it was 6.7 µM; in test [7], 2.1 µM; in [8] it was more than 100 µM. The Kd in test [4] was 0.024 µM. Also, the -TdeltaS in test [6] was found to be 17.8 kcal/mol.

In the case of `CNCc1ccc2c(c1)C[C@H](CNC(=N)N)[C@H]2NC(=O)C(=O)Nc1ccc(Cl)c(F)c1`, the deltaG in [1] is -10 kcal/mol. In addition, the deltaH in [2] was -20.7 kcal/mol. Further, the IC50 in test [3] is 14.5 µM; in [5], 3.1 µM; in test [9] it was 3.5 µM; in test [10] it was 17 µM; in test [7], 1.3 µM; in test [8], more than 100 µM. The same compound had a Kd in test [4] of 0.047 µM. Also, in [6], the -TdeltaS was 10.7 kcal/mol.

In the case of `CN(Cc1ccc2c(c1)[C@H](NC(=O)C(=O)Nc1ccc(Cl)c(F)c1)[C@@H](CNC(=N)N)C2)C(=N)N`, the deltaG in test [1] was -9.6 kcal/mol. For the same compound, the deltaH in test [2] is -14.2 kcal/mol. In addition, the IC50 amounted to 19.7 µM in test [3], 1.2 µM in [5], 1.6 µM in test [7] and 83.7 µM in test [8]. This compound also displayed a Kd in [4] of 0.095 µM. In test [6], the -TdeltaS was determined as 4.6 kcal/mol.
